Active and inactive are the calls of the source. The rule behind the calls is not given here.
Tests used:
Trypanosoma brucei [1] = assay: Inhibition of recombinant Trypanosoma brucei N-terminal His6-tagged AdoMetDC/prozyme hetrodimer expressed in Escherichia coli BL21/DE3 cells at 21 uM at pH 7.2 by RapidFire-MS-based enzyme activity assay
Procedure, shortened: (§1)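 Steady-state decarboxylation of S-adenosyl-L-methionine by purified TbAdoMetDC/prozyme at pH 7.2; decarboxylated AdoMet product read by RapidFire–MS. Inhibitor added from DMSO to 2% final DMSO. Percent inhibition reported at the top tested concentration when mean inhibition stayed below 50%; triplicate.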

[2] = target: T1, S-adenosylmethionine decarboxylase proenzyme (Homo sapiens, UniProt P17707); assay: Inhibition of recombinant human N-terminal His6-tagged AdoMetDC expressed in Escherichia coli BL21/DE3 cells at pH 7.2 by RapidFire-MS-based enzyme activity assay
T1 sequence (P17707 whole entry): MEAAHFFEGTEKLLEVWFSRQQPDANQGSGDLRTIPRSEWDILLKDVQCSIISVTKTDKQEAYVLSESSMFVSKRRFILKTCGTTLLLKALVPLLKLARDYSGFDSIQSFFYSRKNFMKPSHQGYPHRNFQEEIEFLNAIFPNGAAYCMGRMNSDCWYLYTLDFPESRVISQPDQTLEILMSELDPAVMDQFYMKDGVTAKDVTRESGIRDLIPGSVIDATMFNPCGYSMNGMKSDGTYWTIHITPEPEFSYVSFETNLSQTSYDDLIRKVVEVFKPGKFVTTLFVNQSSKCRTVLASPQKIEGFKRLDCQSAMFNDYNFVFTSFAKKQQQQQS

[3] = test system: Trypanosoma brucei brucei; assay: Antitrypanosomal activity against blood stream form Trypanosoma brucei brucei Lister 427 at 25 uM after 48 hrs by CellTiter-Glo assay; format: functional
Procedure, shortened: (§2)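 Bloodstream-form parasites grown in HMI-19 with fetal bovine serum, exposed 48 h to a 3-fold serial dilution (0.0038–25 μM or 0.015–100 μM final; 0.1% DMSO vehicle). Cell density read by ATP bioluminescence (CellTiter-Glo). Triplicate; EC50 from normalized response vs log concentration fit, bottom fixed at 0, Hill slope fixed at –8 when curve steepness gave ambiguous fit. Percent inhibition given at top concentration when <50%.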

[4] = Inhibition of recombinant Trypanosoma brucei N-terminal His6-tagged AdoMetDC/prozyme hetrodimer expressed in Escherichia coli BL21/DE3 cells at pH 7.2 by RapidFire-MS-based enzyme activity assay
[5] = Inhibition of recombinant Trypanosoma brucei N-terminal His6-tagged AdoMetDC/prozyme hetrodimer expressed in Escherichia coli BL21/DE3 cells at pH 6.8 by RapidFire-MS-based enzyme activity assay
[6] = target: T2, S-adenosylmethionine decarboxylase proenzyme (Trypanosoma brucei brucei) (UniProt P50244); assay: Inhibition of AdoMetDC in bloodstream form Trypanosoma brucei brucei Lister 427 assessed as increase in prozyme level at 1.5 times EC50 after 24 hrs by Western blot method
T2 sequence (whole entry): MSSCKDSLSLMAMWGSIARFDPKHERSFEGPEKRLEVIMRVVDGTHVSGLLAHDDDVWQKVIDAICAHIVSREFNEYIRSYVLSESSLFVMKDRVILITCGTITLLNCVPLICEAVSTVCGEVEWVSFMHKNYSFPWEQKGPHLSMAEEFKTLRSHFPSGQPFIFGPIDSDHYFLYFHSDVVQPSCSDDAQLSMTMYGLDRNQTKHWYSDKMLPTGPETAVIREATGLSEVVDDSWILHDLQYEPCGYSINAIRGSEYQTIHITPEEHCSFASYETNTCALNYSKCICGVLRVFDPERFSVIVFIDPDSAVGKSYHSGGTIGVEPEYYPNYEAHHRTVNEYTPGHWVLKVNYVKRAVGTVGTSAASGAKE

[7] = Selectivity ratio of IC50 for recombinant human N-terminal His6-tagged AdoMetDC expressed in Escherichia coli BL21/DE3 cells to IC50 for recombinant Trypanosoma brucei N-terminal His6-tagged AdoMetDC/prozyme hetrodimer expressed in Escherichia coli BL21/DE3 cells
Procedure, shortened: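 Both enzymes assayed at pH 7.2 by RapidFire–MS, monitoring decarboxylated AdoMet. Inhibitor run as a 3-fold dilution series from 0.01 to 180 μM final, with 2% DMSO final. Data normalized to 0.5 μM Genz-644131 as full inhibition. IC50 fitted with bottom fixed at 0 and Hill slope fixed at −1, triplicate. Ratio is human IC50 over parasite IC50.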

[8] = test system: Trypanosoma brucei brucei; assay: Antitrypanosomal activity against bloodstream form Trypanosoma brucei brucei Lister 427 after 48 hrs by CellTiter-Glo assay; format: functional; details: Lister 427, 48 h; procedure, shortened: as §2
[9] = target: T3, S-adenosylmethionine decarboxylase proenzyme (Homo sapiens) (UniProt P17707); assay: Inhibition of recombinant human N-terminal His6-tagged AdoMetDC expressed in Escherichia coli BL21/DE3 cells at 180 uM at pH 7.2 by RapidFire-MS-based enzyme activity assay
T3 sequence (whole entry): T1 sequence (P17707 whole entry)

Trypanosoma brucei [10] = assay: Inhibition of recombinant Trypanosoma brucei N-terminal His6-tagged AdoMetDC/prozyme hetrodimer expressed in Escherichia coli BL21/DE3 cells at 180 uM at pH 7.2 by RapidFire-MS-based enzyme activity assay; procedure, shortened: as §1
Trypanosoma brucei [11] = assay: Inhibition of recombinant Trypanosoma brucei N-terminal His6-tagged AdoMetDC/prozyme hetrodimer expressed in Escherichia coli BL21/DE3 cells at 63 uM at pH 7.2 by RapidFire-MS-based enzyme activity assay; procedure, shortened: as §1
Trypanosoma brucei [12] = assay: Ratio of IC50 for recombinant Trypanosoma brucei N-terminal His6-tagged AdoMetDC/prozyme hetrodimer expressed in Escherichia coli BL21/DE3 cells at pH 7.7 to IC50 for recombinant Trypanosoma brucei N-terminal His6-tagged AdoMetDC/prozyme hetrodimer expressed in Escherichia coli BL21/DE3 cells at pH 6.8
Liver [13] = assay: Metabolic stability in CD-1 mouse pooled liver microsomes at 1 uM in presence of NADPH measured up to 30 mins by LC-MS/MS method; format: ADME, microsome; details: 0.5 h
[14] = Competitive inhibition of recombinant Trypanosoma brucei N-terminal His6-tagged AdoMetDC/prozyme hetrodimer expressed in Escherichia coli BL21/DE3 cells using S-adenosyl-L-methionine as substrate preincubated for 30 mins followed by substrate addition measured every 5 mins by double-reciprocal Lineweaver-Burk plot analysis
human MDR1 (P-gp) = assay: Apparent permeability from basolateral side to apical side in MDCK2 harboring human MDR1 cells in absence of Pgp inhibitor GF120918 at 10 to 20 uM after 60 mins by LC-MS/MS method; format: ADME, cell-based, Canis lupus familiaris, MDCK-II; details: dog, MDCK-MDR1
Procedure, shortened: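 MDCKII-hMDR1 monolayer permeability measured with or without Pgp inhibitor GF120918.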

Liver [15] = assay: Metabolic stability in mixed gender human pooled liver microsomes at 1 uM in presence of NADPH measured up to 30 mins by LC-MS/MS method; format: ADME, microsome; details: 0.5 h
[16] = Inhibition of recombinant Trypanosoma brucei N-terminal His6-tagged AdoMetDC/prozyme hetrodimer expressed in Escherichia coli BL21/DE3 cells at pH 7.7 by RapidFire-MS-based enzyme activity assay
Trypanosoma brucei [17] = assay: Reversible inhibition of recombinant Trypanosoma brucei N-terminal His6-tagged AdoMetDC/prozyme hetrodimer expressed in Escherichia coli BL21/DE3 cells using S-adenosyl-L-methionine as substrate preincubated for 30 mins followed by 100 fold dilution and substrate addition measured every 5 mins by RapidFire-mass spectrometry
[18] = target: T3, S-adenosylmethionine decarboxylase proenzyme (Homo sapiens); assay: Inhibition of recombinant human N-terminal His6-tagged AdoMetDC expressed in Escherichia coli BL21/DE3 cells at 63 uM at pH 7.2 by RapidFire-MS-based enzyme activity assay
[19] = test system: Trypanosoma brucei brucei; assay: Antitrypanosomal activity against blood stream form Trypanosoma brucei brucei Lister 427 at 100 uM after 48 hrs by CellTiter-Glo assay; format: functional; procedure, shortened: as §2

SMILES | IC50 [2] [µM] | Activity [3] [%] | IC50 [4] [µM] | other results
CC(=O)c1ccc(-c2cc(Cl)cc(Nc3cc(C)nc(N)n3)c2)cc1 | > 21 | – | – | inhibition (Trypanosoma brucei [1]): 28%
Cc1cc(Nc2cccc(Cl)c2Cl)nc(N)n1 | > 180 | 27 | 137 | –
Cc1cc(Nc2ccc(Cl)cc2Cl)nc(N)n1 | > 180 | 28 | > 180 | –
Nc1cc(Nc2cc(Cl)cc(Cl)c2)nc(N)n1 | > 180 | – | 48 | IC50 [5]: 5.8 µM
Nc1nc(Cl)cc(Nc2cc(Cl)cc(Cl)c2)n1 | > 180 | – | > 180 | inhibition [6]: inactive
Cc1cc(Nc2ccc(Br)cc2F)nc(N)n1 | > 180 | 25 | > 180 | –
Cc1cc(Nc2cc(C(F)(F)F)ccc2Cl)nc(N)n1 | > 180 | 28 | 199 | –
Cc1cc(Nc2cc(Cl)ccc2C)nc(N)n1 | > 180 | 28 | > 180 | –
Cc1cc(Nc2cc(Cl)c(F)c(Cl)c2)nc(N)n1 | – | – | 1.5 | Ratio IC50 [7]: > 100
Nc1nc(Nc2cc(Cl)cc(Cl)c2)cc(-c2ccccc2)n1 | > 21 | – | – | inhibition (Trypanosoma brucei [1]): 24%
Cc1cc(Nc2cc(Cl)cc(-c3ccc(F)c(Cl)c3)c2)nc(N)n1 | > 180 | – | 157 | IC50 [8]: 3.2 µM
Cc1cc(Nc2cc(Br)cc(Br)c2)nc(N)n1 | – | – | 1.9 | Ratio IC50 [7]: > 100; inhibition [9]: 31%
Cc1cc(Nc2ccc(F)c(F)c2)nc(N)n1 | > 180 | 25 | – | inhibition (Trypanosoma brucei [10]): 33%
Cc1cc(Nc2cc(Cl)ccc2Cl)nc(N)n1 | > 180 | 23 | 115 | –
Cc1cc(Nc2cccc(Cl)c2C)nc(N)n1 | > 180 | 29 | > 180 | –
Cc1cc(Nc2ccc(Cl)cc2)nc(N)n1 | > 180 | 28 | > 180 | –
Cc1cc(Nc2cc(Cl)cc(-c3cncs3)c2)nc(N)n1 | > 21 | – | – | inhibition (Trypanosoma brucei [1]): 42%
Nc1nccc(Nc2cc(Cl)cc(Cl)c2)n1 | > 180 | – | 13 | inhibition [6]: Active
Cc1cc(Nc2cc(Cl)cc(Cl)c2)ncn1 | > 180 | – | > 180 | inhibition [6]: inactive
Cc1cc(Nc2cc(Cl)cc(-c3cc4ccccc4o3)c2)nc(N)n1 | > 63 | – | – | inhibition (Trypanosoma brucei [11]): 23%
C=CCOc1cc(Br)cc(Nc2cc(C)nc(N)n2)c1 | – | – | 4.5 | IC50 [8]: 4.4 µM; inhibition [9]: 28%
Cc1cc(Nc2cc(Cl)cc(-c3ccoc3)c2)nc(N)n1 | – | – | 7.4 | IC50 [8]: 7.1 µM; inhibition [9]: 30%
Cc1cc(Nc2cc(Br)cc(OCC(F)(F)F)c2)nc(N)n1 | 44 | – | 1.6 | Ratio IC50 [7]: 27
Cc1cc(Nc2cc(Cl)cc(Cl)c2)nc(N)n1 | – | – | 3.7 | Ratio IC50 (Trypanosoma brucei [12]): 60; Stability (Liver [13]): Unstable; IC50 [5]: 0.5 µM; Ki [14]: 2.6 µM; Papp B→A at 1 h, up to 20 µM (human MDR1 (P-gp)): 13.5 ×10⁻⁶ cm/s; inhibition [9]: 27%; Stability (Liver [15]): Unstable; IC50 [16]: 30 µM; inhibition (Trypanosoma brucei [17]): Active; inhibition [6]: Active
Cc1cc(Nc2cc(Cl)cc(-c3ccccc3)c2)nc(N)n1 | – | – | 3.3 | inhibition [18]: 30%
Cc1cc(Nc2cc(Cl)cc(Cl)c2O)nc(N)n1 | > 180 | – | 37 | Activity [19]: 26%
